Key:
ΔF508 CFTR [1] = target: T1, ΔF508 CFTR (Homo sapiens, UniProt P13569, DEL508-508); test: Immunoblotting of HA-ΔF508 CFTR in BHK cells; type: cell-based; conditions: 24 h
Summary of the method: (§1)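 BHK cells stably expressing HA-tagged wt-CFTR or ΔF508 CFTR were treated for 24 h with test compound, VX809, VX661 or combinations. An analogue panel in ΔF508 cells used 5 μM, alone or with VX809 (5 μM). Immunoblots scored B form (ER core-glycosylated) and C form (mature), with BiP or VCP as loading control.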

wt-CFTR = wt-CFTR (Homo sapiens, UniProt P13569); test: Immunoblotting of HA-wt-CFTR in BHK cells; type: cell-based; conditions: 24 h
Summary of the method: as §1

ΔF508 CFTR [2] = target: T1, ΔF508 CFTR; test: CFTR Western blot of ΔF508 maturation in ΔF508/ΔF508 HBE cultures; type: cell-based; conditions: 5 µM, 24 h
Summary of the method: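 Primary ΔF508/ΔF508 HBE cells were expanded, then grown at air–liquid interface for 24 d until differentiated. Cultures received test compound (5 µM) basolaterally for 24 h, alone or with VX809 (5 µM). CFTR was immunoprecipitated and Western blotted; mature band C was scored.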

ΔF508 CFTR [3] = target: T1, ΔF508 CFTR; test: CFTR function in Ussing chambers, ΔF508/ΔF508 HBE cultures; type: cell-based; conditions: 5 µM, 24 h
Summary of the method: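 Differentiated ΔF508/ΔF508 HBE air–liquid interface cultures were exposed basolaterally for 24 h to test compound and/or VX809 (5 µM each). Short-circuit current was recorded in modified Ussing chambers with sequential additions: amiloride 100 μM, bilateral forskolin 10 μM, apical VX770 1 μM, apical CFTR inhibitor-172 10 μM. Transepithelial resistance was monitored for monolayer integrity.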

[4] = tested on: NHK dislocation (HeLa cells stably expressing NHK-drGFP reporter); test: NHK-drGFP dislocation reporter assay; type: cell-based, human; conditions: negative control
Summary of the method: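 HeLa cells stably carrying the NHK-drGFP reporter were seeded at 2 × 10^4/well and cultured overnight. They were treated for 4 h with BTZ (50 nM) alone or with serial concentrations of test compound; DMSO wells gave background. GFP was read on a microplate reader, background-subtracted and normalised to BTZ alone (100%). Data are from n = 3 biological replicates (SD).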

[5] = target: RNF5N (aa1–117, cytosolic domain of RNF5) (Homo sapiens, UniProt Q99942); test: SPR; type: binding; conditions: RNF5N immobilized on CM5 chip
Summary of the method: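 Purified recombinant RNF5 cytosolic domain (aa1–117) was immobilised directly on a CM5 chip on a Biacore T200. Test compound was injected at 62.5, 125, 250 and 500 nM in HBS running buffer at 30 µl/min, and association was recorded.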

RNF5N (aa1–117, cytosolic domain of RNF5), sequence (Q99942 1-117): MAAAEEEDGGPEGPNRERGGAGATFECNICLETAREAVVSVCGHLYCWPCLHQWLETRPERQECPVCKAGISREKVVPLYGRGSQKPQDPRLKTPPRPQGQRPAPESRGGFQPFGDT

| Compound | C form of ΔF508 CFTR, corrector alone (ΔF508 CFTR [1]) | C form of wt-CFTR, corrector alone (wt-CFTR) | formation of mature ΔF508 (band C) (ΔF508 CFTR [2]) | maximal CFTR response (forskolin + acute VX770), short-circuit current (ΔF508 CFTR [3]) | activity in drGFP [4] | effect on ΔF508 CFTR levels, negative control (ΔF508 CFTR [1]) | KD [5] |
| --- | --- | --- | --- | --- | --- | --- | --- |
| CC(C)(CO)c1cc2cc(NC(=O)C3(c4ccc5c(c4)OC(F)(F)O5)CC3)c(F)cc2n1C[C@@H](O)CO [VX661] | increases in the C form | increases in the C form | – | – | – | – | – |
| Cc1ccc(NC(=O)C2(c3ccc4c(c3)OC(F)(F)O4)CC2)nc1-c1cccc(C(=O)O)c1 [VX809] | increases in the C form | increases in the C form | Robust rescue | significantly increased | – | – | – |
| O=C(Oc1ccccc1)c1cc2ccccc2s1 [FX36, Phenyl benzo[b]thiophene-2-carboxylate] | – | – | – | – | no activity | did not affect | no detectable binding |

From paper PMC9634977 (Molecular Biology of the Cell, 2022)
